For data set [1], the target named is T1, Cytochrome P450 2C19 (Homo sapiens, UniProt P33261). Nature of the data set: (§1) Extent of complex formation with 20 uM compound. The format is ADME, Oryctolagus cuniculus. Particulars: rabbit.
Data set [2] addresses T1, Cytochrome P450 2C19. Nature of the data set: Initial rate of complex formation without compound. The format is ADME, Oryctolagus cuniculus. Particulars: rabbit. An outline of the steps: (§2)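 Inverse cross-inhibition in NADPH-supplemented rabbit liver microsomes at 37 °C. Preincubation with racemic hydroxylamine at 0–30 μM, monitoring 457-nm complex formation. The amine was then added at 30 μM, or racemic hydroxylamine at 30 μM. Initial rate and plateau extent were taken from ΔA457–500 nm tracings. Percent inhibition is relative to incubation in fresh microsomes.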

Data set [3] addresses T1, Cytochrome P450 2C19. In words: Percent inhibition of formation of metabolic intermediate complex between Cytochrome P450 and compound 1a (30 uM) initially, on pre-incubation with compound concentration of 30 uM. It counts as ADME, Oryctolagus cuniculus. The conditions noted are these: rabbit, probe compound 1a (30 uM). Summed up:
as §2

Data set [4] can be described thus: Lag time between the addition of compound (30 uM) and the first appearance of chromophore. It counts as ADME. Summed up:
(§3)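 Rabbit liver microsomes at 2 mg protein/mL with 0.1 mM EDTA, 37 °C, substrate 30 μM. Complex formation started with 0.4 mM NADPH and followed by dual-wavelength absorbance, 457 vs 500 nm. Initial rate is the initial slope, ΔA×10^4 per nmol P-450 per min. Extent is the plateau absorbance. Lag is the time from NADPH addition to first 457-nm chromophore. Triplicate or single runs.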

For data set [5], the target named is T1, Cytochrome P450 2C19. In words: Percent inhibition of formation of metabolic intermediate complex between Cytochrome P450 and compound 1a (30 uM) initially, following incubation at compound concentration of 5 uM. The format is ADME, Oryctolagus cuniculus. Particulars: rabbit, probe compound 1a (30 uM). Summed up: as §2
Data set [6] concerns the target T1, Cytochrome P450 2C19. Nature of the data set: Extent of complex formation with 5 uM compound. The format is ADME, Oryctolagus cuniculus. The conditions noted are these: rabbit.
Data set [7] concerns the target T1, Cytochrome P450 2C19. Nature of the data set: Percent inhibition of formation of metabolic intermediate complex between Cytochrome P450 and compound 1a (30 uM) on extent, following incubation at compound concentration of 15 uM. It counts as ADME, Oryctolagus cuniculus. Particulars: rabbit, probe compound 1a (30 uM). Summed up: (§4)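 Hepatic microsomes came from male Dutch rabbits, fasted 24 h. They were diluted to 2 mg protein/mL in 50 mM Tris-Cl with 150 mM KCl, 10 mM MgSO4 and 0.1 mM EDTA, with NADPH added, at 37 °C. Microsomes were preincubated with racemic hydroxylamine 2, then 30 µM 1a or 30 µM racemic 2 was added. Complex formation was followed as ΔA457–500 nm, and inhibition of rate and extent (plateau) was calculated.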

The target in data set [8] is T1, Cytochrome P450 2C19. In words: Initial rate of complex formation with 20 uM compound. Particulars: rabbit. It counts as ADME, Oryctolagus cuniculus.
In data set [9] the target is T1, Cytochrome P450 2C19. Nature of the data set: Percent inhibition of formation of metabolic intermediate complex between Cytochrome P450 and compound 1a (30 uM) on extent, on pre-incubation with compound concentration of 30 uM. The format is ADME, Oryctolagus cuniculus. Particulars: rabbit, probe compound 1a (30 uM). Summed up:
as §4

Data set [10] can be described thus: Initial rates of formation of metabolic intermediate Cytochrome P-450 at compound concentration of 30 uM. The format is ADME. Summed up: as §3
Data set [11] deals with T1, Cytochrome P450 2C19. In words: Percent inhibition of formation of metabolic intermediate complex between Cytochrome P450 and compound 1a (30 uM) initially, on pre-incubation with compound concentration of 15 uM. It counts as ADME, Oryctolagus cuniculus. Particulars: rabbit, probe compound 1a (30 uM). Summed up:
as §2

Data set [12] deals with T1, Cytochrome P450 2C19. Nature of the data set: Percent inhibition of formation of metabolic intermediate complex between Cytochrome P450 and compound 1ab (30 uM) on extent, following incubation at compound concentration of 20 uM. It counts as ADME, Oryctolagus cuniculus. The conditions noted are these: rabbit, probe compound 1ab (30 uM). Summed up: (§5)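 Rabbit liver microsomes (2 mg protein/mL; Tris-Cl/KCl/MgSO4 buffer, 0.1 mM EDTA) plus NADPH, at 37 °C, were preincubated with racemic or enantiomeric amine 1. The 457-nm complex was monitored until it plateaued (6–8 min), then racemic hydroxylamine 2 was added. Initial rate and plateau extent of complex formation came from dual-wavelength ΔA457–500 nm versus time tracings.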

Data set [13] addresses T1, Cytochrome P450 2C19. In words: Initial rate of complex formation with 30 uM compound. It counts as ADME, Oryctolagus cuniculus. Particulars: rabbit.
For data set [14], the target named is T1, Cytochrome P450 2C19. In words: Percent inhibition of formation of metabolic intermediate complex between Cytochrome P450 and compound 1a (30 uM) initially, following incubation at compound concentration of 0 uM. The format is ADME, Oryctolagus cuniculus. Particulars: rabbit, probe compound 1a (30 uM). An outline of the steps: as §2
Data set [15] deals with T1, Cytochrome P450 2C19. Nature of the data set: Percent inhibition of formation of metabolic intermediate complex between Cytochrome P450 and compound 1a (30 uM) initially, on pre-incubation with compound concentration of 0 uM. The format is ADME, Oryctolagus cuniculus. Particulars: rabbit, probe compound 1a (30 uM). An outline of the steps:
as §2

The target of data set [16] is T1, Cytochrome P450 2C19. Nature of the data set: Extent of complex formation with 15 uM compound. It counts as ADME, Oryctolagus cuniculus. The conditions noted are these: rabbit.
For data set [17], the target named is T1, Cytochrome P450 2C19. Nature of the data set: Initial rate of complex formation with20 uM compound. It counts as ADME, Oryctolagus cuniculus. Particulars: rabbit, 20 µM.
Data set [18] is described as follows: Extent rates of formation of metabolic intermediate Cytochrome P-450 at compound concentration of 30 uM. The format is ADME. Summed up: as §3
Data set [19] has as its target T1, Cytochrome P450 2C19. Nature of the data set: Initial rate of complex formation with 5 uM compound. It counts as ADME, Oryctolagus cuniculus. Particulars: rabbit.
The target in data set [20] is T1, Cytochrome P450 2C19. Nature of the data set: Percent inhibition of formation of metabolic intermediate complex between Cytochrome P450 and compound 1ab (30 uM) initially, following incubation at compound concentration of 20 uM. It counts as ADME, Oryctolagus cuniculus. The conditions noted are these: rabbit, probe compound 1ab (30 uM). An outline of the steps: as §5

Data set [21] has as its target T1, Cytochrome P450 2C19. The description is as §1. The format is ADME, Oryctolagus cuniculus. The conditions noted are these: rabbit. The source holds these as a separate data set.
Data set [22] addresses T1, Cytochrome P450 2C19. In words: Extent of complex formation with 30 uM compound. The conditions noted are these: rabbit. It counts as ADME, Oryctolagus cuniculus.
The target of data set [23] is T1, Cytochrome P450 2C19. Nature of the data set: Percent inhibition of formation of metabolic intermediate complex between Cytochrome P450 and compound 1a (30 uM) on extent, on pre-incubation with compound concentration of 5 uM. Particulars: rabbit, probe compound 1a (30 uM). It counts as ADME, Oryctolagus cuniculus. Summed up:
as §4

The target of data set [24] is T1, Cytochrome P450 2C19. In words: Percent inhibition of formation of metabolic intermediate complex between Cytochrome P450 and compound 1a (30 uM) on extent, following incubation at compound concentration of 5 uM. It counts as ADME, Oryctolagus cuniculus. Particulars: rabbit, probe compound 1a (30 uM). An outline of the steps:
as §4

Results on one compound are retold here after ChEMBL document CHEMBL1121797, “Studies on chiral interactions of 1-(2,5-dimethoxy-4-methylphenyl)-2-aminopropane and the corresponding N-hydroxy metabolites with cytochrome P-450” (J Med Chem, 1981).

Several values for one entry are separate records, joined by “and”; a condition that tells them apart may be missing. Identical values can stand only once.

T1 sequence (P33261 whole entry): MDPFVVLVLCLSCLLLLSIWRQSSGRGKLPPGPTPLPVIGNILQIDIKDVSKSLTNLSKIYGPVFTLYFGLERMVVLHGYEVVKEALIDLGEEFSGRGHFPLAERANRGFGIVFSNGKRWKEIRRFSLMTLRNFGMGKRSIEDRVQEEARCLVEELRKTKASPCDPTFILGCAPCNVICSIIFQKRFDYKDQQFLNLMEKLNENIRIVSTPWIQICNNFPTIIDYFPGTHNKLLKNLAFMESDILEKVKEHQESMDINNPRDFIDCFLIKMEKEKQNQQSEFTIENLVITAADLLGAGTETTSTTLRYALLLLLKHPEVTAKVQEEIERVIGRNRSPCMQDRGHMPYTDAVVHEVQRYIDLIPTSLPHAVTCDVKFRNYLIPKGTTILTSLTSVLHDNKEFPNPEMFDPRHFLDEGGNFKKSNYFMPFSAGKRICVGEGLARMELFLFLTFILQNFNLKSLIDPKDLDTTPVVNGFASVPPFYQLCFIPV

As to `COc1cc(C[C@@H](C)NO)c(OC)cc1C.COc1cc(C[C@H](C)NO)c(OC)cc1C`, the Complex_formation on Cytochrome P450 2C19 [1] is 108 deltaA.10^4nmol-1; on Cytochrome P450 2C19 [6], 39 deltaA.10^4nmol-1; on Cytochrome P450 2C19 [16], 97 deltaA.10^4nmol-1; on Cytochrome P450 2C19 [21], 90 deltaA.10^4nmol-1; on Cytochrome P450 2C19 [22] it was 139 deltaA.10^4nmol-1 and 135 deltaA.10^4nmol-1. For the same compound, the Initial_rate at Cytochrome P450 2C19 [2] was 46 deltaA.10^4nmol-1.min-1 and 124 deltaA.10^4nmol-1.min-1; on Cytochrome P450 2C19 [8], 89 deltaA.10^4nmol-1.min-1; at Cytochrome P450 2C19 [13], 5 deltaA.10^4nmol-1.min-1; at Cytochrome P450 2C19 [17], 87 deltaA.10^4nmol-1.min-1; at Cytochrome P450 2C19 [19] it was 52 deltaA.10^4nmol-1.min-1. Besides, the inhibition at 30 µM at Cytochrome P450 2C19 [3] and on Cytochrome P450 2C19 [9] was 100% in each case. In data set [4], this compound returned a Lag time of 0 s. In addition, the figures for the inhibition at 5 µM against Cytochrome P450 2C19 [5], on Cytochrome P450 2C19 [23] and against Cytochrome P450 2C19 [24] were 39%, 43% and 39%, respectively. Moreover, the inhibition at 15 µM on Cytochrome P450 2C19 [7] is 46%; at Cytochrome P450 2C19 [11], 100%. In addition, the figures for the Rate in [10] and in data set [18] were 154 and 131, respectively. Also, the inhibition at 20 µM against Cytochrome P450 2C19 [12] was 12%; against Cytochrome P450 2C19 [20], 30%. Further, the results for the inhibition at 0 uM against Cytochrome P450 2C19 [14] and at Cytochrome P450 2C19 [15] were 30% and 0%, respectively.
